Activity calls are given as the source filed them. The calls are words filed in the database; no cut-off is given here.
How the values were obtained:
Medulloblastoma cell = assay: Antiproliferative activity against medulloblastoma cells derived from conditional patched knockout mouse after 48 hrs by [3H]-thymidine incorporation assay; format: functional
In short: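 Primary tumour cells from Math1-Cre;Ptc fl/fl medulloblastoma were isolated and cultured in vitro, then incubated with analogue for 48 h in a proliferation assay. GI50 is mean ± SEM of at least two separate experiments performed in triplicate.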

[1] = Half life in rat liver homogenates; format: ADME, tissue-based
[2] = molecular target: T1, Vitamin D3 receptor (Mus musculus) (UniProt P48281); assay: Activation of VDR in mouse C3H10T1/2 cells assessed as change in Cyp24A1 mRNA expression at 5 uM after 24 hrs by q-PCR analysis relative to control; format: cell-based
T1 sequence (whole entry): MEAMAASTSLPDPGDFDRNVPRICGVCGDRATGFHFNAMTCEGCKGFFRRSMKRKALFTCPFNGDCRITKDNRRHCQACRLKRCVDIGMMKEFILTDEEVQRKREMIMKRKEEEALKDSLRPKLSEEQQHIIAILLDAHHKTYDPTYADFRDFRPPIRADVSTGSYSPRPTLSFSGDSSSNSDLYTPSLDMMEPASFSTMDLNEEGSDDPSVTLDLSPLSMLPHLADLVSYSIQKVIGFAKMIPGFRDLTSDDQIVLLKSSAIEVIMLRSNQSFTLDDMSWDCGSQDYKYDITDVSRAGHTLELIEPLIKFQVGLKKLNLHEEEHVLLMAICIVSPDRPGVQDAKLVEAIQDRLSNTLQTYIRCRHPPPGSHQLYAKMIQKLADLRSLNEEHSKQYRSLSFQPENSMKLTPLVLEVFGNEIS

Mus musculus [3] = species on record: Mus musculus; assay: Inhibition of Hedgehog signaling pathway in Sufu-deficient mouse C3H10T1/2 cells assessed as reduction in oxysterol-induced Gli1 mRNA expression at 1 uM after 24 hrs by q-PCR analysis
Mus musculus [4] = species on record: Mus musculus; assay: Inhibition of Hedgehog signaling pathway in VDR-deficient mouse C3H10T1/2 cells assessed as reduction in oxysterol-induced Gli1 mRNA expression at 1 uM after 24 hrs by q-PCR analysis
Mus musculus [5] = species on record: Mus musculus; assay: Inhibition of Hedgehog signaling pathway in Sufu-deficient mouse C3H10T1/2 cells assessed as change in CYP24A1 mRNA expression at 1 uM after 24 hrs by q-PCR analysis; design: scale not given: the % may be the effect or the level left
Mus musculus [6] = species on record: Mus musculus; assay: Inhibition of Hedgehog signaling pathway in mouse C3H10T1/2 cells assessed as reduction in oxysterol-induced Gli1 mRNA expression at 1 uM after 24 hrs by q-PCR analysis relative to oxysterol alone; format: cell-based; design: scale not given: the % may be the effect or the level left
In short: (§1)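 Gli1 transcription was induced in C3H10T1/2 cells by co-treating with 20(S)-OHC and 22(S)-OHC (5 µM each) plus analogue for 24 h. Gli1 mRNA was quantified by qPCR and expressed as % of the oxysterol-only control (set to 100%). Data are mean ± SEM of at least two separate experiments run in triplicate.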

Mus musculus [7] = species on record: Mus musculus; assay: Inhibition of Hedgehog signaling pathway in VDR-deficient mouse C3H10T1/2 cells assessed as change in CYP24A1 mRNA expression at 1 uM after 24 hrs by q-PCR analysis; design: scale not given: the % may be the effect or the level left
[8] = molecular target: T1, Vitamin D3 receptor (Mus musculus); assay: Activation of VDR in mouse ASZ001 cells assessed as change in Cyp24A1 mRNA expression at 1 uM after 48 hrs by q-PCR analysis relative to control; format: cell-based
Vitamin D3 receptor = molecular target: T2, Vitamin D3 receptor (Mus musculus, UniProt P48281); assay: Activation of VDR in mouse ASZ001 cells assessed as change in Cyp24A1 mRNA expression after 48 hrs by q-PCR analysis; format: cell-based
T2 sequence (P48281 whole entry): T1 sequence (whole entry)
In short: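 In ASZ001 cells, full dose-response Cyp24A1 mRNA measurement by qPCR was done relative to DMSO control (1.0). EC50 values are mean ± SEM of at least two separate experiments performed in triplicate.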

[9] = Inhibition of Hedgehog signaling pathway in mouse ASZ001 cells assessed as reduction in […] Gli1 mRNA expression after 48 hrs by q-PCR analysis; format: cell-based; settings: ASZ001, 48 h
[10] = Inhibition of Hedgehog signaling pathway in mouse C3H10T1/2 cells assessed as reduction in oxysterol-induced Gli1 mRNA expression after 24 hrs by q-PCR analysis; format: cell-based; settings: C3H 10T1/2, 24 h
[11] = molecular target: T1, Vitamin D3 receptor (Mus musculus); assay: Activation of VDR in mouse C3H10T1/2 cells assessed as change in Cyp24A1 mRNA expression at 2.5 uM after 24 hrs by q-PCR analysis relative to control; format: cell-based
Mus musculus [12] = species on record: Mus musculus; assay: Inhibition of Hedgehog signaling pathway in mouse C3H10T1/2 cells assessed as reduction in oxysterol-induced Gli1 mRNA expression at 2.5 uM after 24 hrs by q-PCR analysis relative to oxysterol alone; format: cell-based; in short: as §1

Row | GI50 (Medulloblastoma cell) [nM] | half-life [1] [h] | Activity [2] [%] | inhibition (Mus musculus [3]) | inhibition (Mus musculus [4]) | Activity (Mus musculus [5]) [%] | Activity (Mus musculus [7]) [%] | Activity [8] [%] | EC50 (Vitamin D3 receptor) [nM] | IC50 [9] [nM] | IC50 [10] [nM] | Activity [11] [%] | Structure (SMILES) | Activity (Mus musculus [6]) [%] | % Gli1 activity (Mus musculus [12]) [%]
1 | 1400 | > 2 | > 30000 | inactive | inactive | 590 | 530 | > 30000 | – | – | – | – | C=C1/C(=C\C=C2/CCC[C@]3(C)[C@@H]([C@H](C)CCCC(C)(C)O)CC[C@@H]23)C[C@@H](O)C[C@@H]1O [CALCITRIOL] | 30 | –
2 | – | – | – | – | – | – | – | 11000 | 600 | 500 | 400 | > 30000 | C=C1CC[C@H](O)C/C1=C/C=C1\CCC[C@]2(C)[C@@H]([C@H](C)CCCC(C)(C)O)CC[C@@H]12 [CALCIFEDIOL ANHYDROUS] | – | 9.2

Source: ChEMBL document CHEMBL4382241, “Synthesis and evaluation of third generation vitamin D3 analogues as inhibitors of Hedgehog signaling” (Eur J Med Chem, 2019)
